Assay results taken from ChEMBL document CHEMBL5712908, “A genome-wide RNAi screen reveals essential therapeutic targets of breast cancer stem cells” (2019).
Active and inactive are the calls of the source.

What was measured:
Breast cancer cell line [1] = test: Antitumor activity against human CRCM404 negative breast cancer cells orthotopically xenografted in NSG mouse model of PDX assessed as reduction in tumor volume at 50 mg/kg, ip 5 out of 7 for 2 weeks; format: functional, organism-based
Method in brief: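 Chemo-naïve triple-negative PDX cells injected at 100,000 per fat pad, two fat pads per NSG mouse. At ~80 mm³ tumours, mice received i.p. 3 mg/kg daily for 14 days or 50 mg/kg 5 of 7 days for 2 weeks; placebo was DMSO/HPCD 10% (1:9). Five mice (10 tumours) per group. Tumour growth monitored; after 2 weeks tumours dissociated, mouse cells excluded via anti-H2Kd, ALDHbr measured by ALDEFLUOR flow cytometry and normalised to vehicle.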

SUM-159-PT [2] = test: Synergistic anticancer activity against human SUM159 cells assessed as decrease in secondary tumor sphere formation at 62 nM incubated for 72 hrs in presence of salinomycin by Extreme limiting dilution analysis; format: functional
Method in brief: (§1)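 72 h adherent pretreatment (Sal/JQ1 62 nM/62 nM; docetaxel added at 2 nM where used), then single cells plated in ultra-low attachment 96-well plates in serum-free mammary epithelium basal medium at 25/10/5/3/2/1 cells/well (18–36 wells/condition). Wells with ≥1 sphere after 10 days scored positive; sphere-forming frequency by ELDA. Secondary spheres from dissociated primary spheres. n = 4; pairwise chi-square.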

Breast cancer cell line [3] = test: Synergistic antitumor activity against human CRCM404 negative breast cancer cells xenografted in NSG mouse model of PDX assessed as reduction metastasis formation in liver at 50 mg/kg, ip 5 out of 7 for 2 weeks cotreated with salinomycin; format: functional, organism-based
Method in brief: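 Luciferase-expressing PDX cells sorted H2Kd⁻ and viable, 100,000 in 100 μl PBS injected in NSG tail vein. From the next day, salinomycin 3 mg/kg i.p. daily and/or JQ1 50 mg/kg i.p. 5 of 7 days for 2 weeks. Lungs and liver imaged by bioluminescence after i.p. luciferin 30 mg/kg; normalised photon flux; 10 mice/group; Wilcoxon test.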

Breast cancer cell line [4] = test: Synergistic antitumor activity against human reimplanted CRCM494 negative breast cancer cells orthotopically xenografted in NSG mouse model of PDX assessed as reduction tumor volume at 50 mg/kg, ip 5 out of 7 for 2 weeks cotreated with salinomycin by limiting dilation analysis; format: functional, organism-based
Breast cancer cell line [5] = test: Synergistic antitumor activity against human CRCM434 negative breast cancer cells orthotopically xenografted in NSG mouse model of PDX assessed as reduction ALDHbr cells at 50 mg/kg, ip 5 out of 7 for 2 weeks cotreated with salinomycin by LSR2 cytometer analysis; format: functional
Breast cancer cell line [6] = test: Synergistic antitumor activity against human CRCM494 negative breast cancer cells orthotopically xenografted in NSG mouse model of PDX assessed as reduction ALDHbr cells at 50 mg/kg, ip 5 out of 7 for 2 weeks cotreated with salinomycin by LSR2 cytometer analysis; format: functional
SUM-159-PT [7] = test: Synergistic anticancer activity against human SUM159 cells expressing BFP assessed as reduction in ALDHbr cell 50 nM in presence of salinomycin by LSR2 cytometer analysis; format: functional
SUM-159-PT [8] = test: Synergistic anticancer activity against human SUM159 cells assessed as decrease in docetaxel induced ALDHbr cells at 62 nM in presence of salinomycin by LSR2 cytometer analysis; format: functional, cell-based
Method in brief: (§2)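 SUM159 or SUM149 cells treated 72 h in adherent conditions; docetaxel combined with other drugs at 2 nM; combination doses chosen from synergy distributions (Sal/JQ1 62 nM/62 nM). ALDEFLUOR staining with DEAB control, flow cytometry on LSR2. n = 8; Student's t-test; mean ± SD.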

SUM149PT = test: Synergistic anticancer activity against human SUM149 cells assessed as decrease in docetaxel induced ALDHbr cells at 62 nM in presence of salinomycin by LSR2 cytometer analysis; format: functional, cell-based; method in brief: as §2
SUM-159-PT [9] = test: Anticancer activity against human SUM159 cells assessed as decrease in secondary tumor sphere formation incubated for 72 hrs by Extreme limiting dilution analysis; format: functional, cell-based
Method in brief: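 Cells drug-treated in adherent culture for 72 h, then plated as single cells in ultra-low attachment 96-well plates in serum-free mammary epithelium basal medium. Plating at 25/10/5/3/2/1 cells per well, 18–36 wells per condition. Wells with ≥1 sphere after 10 days scored positive. Secondary spheres were made by dissociating primary spheres. Frequency by ELDA; n = 4; pairwise chi-square test.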

SUM-159-PT [10] = test: Anticancer activity against human SUM159 cells expressing BFP assessed as reduction in ALDHbr cell at 5 to 500 nM by LSR2 cytometer analysis; format: functional, cell-based; details: dose 5-500 nM
Breast cancer cell line [11] = test: Synergistic antitumor activity against human CRCM494 negative breast cancer cells orthotopically xenografted in NSG mouse model of PDX assessed as reduction in tumor volume at 50 mg/kg, ip 5 out of 7 for 2 weeks cotreated with salinomycin; format: functional, organism-based
Method in brief: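 Orthotopic PDX in NSG mice, 100,000 cells per fat pad, two pads per mouse; treatment from ~80 mm³ tumours with salinomycin i.p. 3 mg/kg daily 14 days, JQ1 i.p. 50 mg/kg 5 of 7 days for 2 weeks, or combination, against placebo DMSO/HPCD 10% (1:9). Tumour growth monitored; n = 10 tumours per group.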

SUM-159-PT [12] = test: Synergistic anticancer activity against human SUM159 cells assessed as decrease in docetaxel induced primary tumor sphere formation at 62 nM incubated for 72 hrs in presence of salinomycin by Extreme limiting dilution analysis; format: functional, cell-based; method in brief: as §1
Breast cancer cell line [13] = test: Synergistic apoptosis activity in patient-derived breast cancer cells orthotopically xenografted in NSG mouse model of PDX assessed as increase in cleaved caspase-3 at 50 mg/kg, ip 5 out of 7 for 2 weeks by Immunostaining analysis; format: functional, organism-based; details: Homo sapiens
Method in brief: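 Paraffin sections of treated PDX tumours deparaffinised and subjected to antigen retrieval in citrate buffer pH 6. Peroxidase staining with ready-to-use Ki67 or cleaved caspase-3 antibody, DAB substrate, haematoxylin counterstain. Proportion of positive cells quantified; n = 3; t-test.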

SUM-159-PT [14] = test: Synergistic apoptosis in human SUM159 cells expressing ALDHbr at 500 nM incubated for 72 hrs in presence of salinomycin by ALDEFLUOR/YO-PRO-3/ Hoechst 33342 staining based high content imaging microscopic analysis; format: functional, cell-based
Method in brief: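 SUM159 cells seeded at 3,000 cells/well in collagen-coated 96-well plates. Drug added at 6, 24 and 48 h post-seeding. Cisplatin served as positive control and 0.1% v/v DMSO as vehicle control. At 72 h post-seeding, cells were stained with ALDEFLUOR, YO-PRO-3 (1/4,000) and Hoechst 33342 (10 μg/ml) in ALDEFLUOR buffer for 30 min at 37°C, then imaged on ice by high-content microscopy, 9 fields/well. DEAB set the ALDHbr gate. YO-PRO-3⁺ fraction per subpopulation was gated against untreated cells.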

SUM-159-PT [15] = test: Induction of apoptosis in human SUM159 cells expressing ALDHbr upto 100 uM incubated for 72 hrs by ALDEFLUOR/YO-PRO-3/ Hoechst 33342 staining based high content imaging microscopic analysis; format: functional, cell-based
Method in brief: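 SUM159 at 3,000 cells/well on collagen plates, dosed at 6, 24 and 48 h post-seeding; 0.1% DMSO negative control, cisplatin positive control. At 72 h stained 30 min at 37°C with ALDEFLUOR, YO-PRO-3 and Hoechst 33342, then imaged ice-cold. YO-PRO-3-positive nuclei (above untreated signal) counted over total cells, per ALDHbr/ALDH- subpopulation; n = 6.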

Cc1sc2c(c1C)C(c1ccc(Cl)cc1)=N[C@@H](CC(=O)OC(C)(C)C)c1nnc(C)n1-2
active: Activity (Breast cancer cell line [1]) | Activity (Breast cancer cell line [3]) | Activity (Breast cancer cell line [4]) | Activity (SUM-159-PT [8]) | Activity (SUM149PT) | Activity (SUM-159-PT [9]) | Activity (SUM-159-PT [10]) | Activity (Breast cancer cell line [11]) | Activity (SUM-159-PT [12]) | Activity (SUM-159-PT [14]) | Activity (SUM-159-PT [15])
2: fold change (FC) (Breast cancer cell line [5]) | fold change (FC) (Breast cancer cell line [6])
5.4: fold change (FC) (SUM-159-PT [2])
4: fold change (FC) (SUM-159-PT [7])
inactive: Activity (Breast cancer cell line [13])
